Measurements taken from ChEMBL document CHEMBL2321659, “Design, synthesis, and biological evaluation of indenoisoquinoline rexinoids with chemopreventive potential” (J Med Chem, 2013).

Key:
[1] = molecular target: T1, Retinoic acid receptor RXR-alpha (Homo sapiens) (UniProt P19793); test: Activation of human RXRalpha activity expressed in COS1 cells assessed as induction ratio at 50 uM after 12 hrs by RXRE-luciferase reporter gene assay relative to untreated control; format: cell-based; conditions: COS-1
T1 sequence (whole entry): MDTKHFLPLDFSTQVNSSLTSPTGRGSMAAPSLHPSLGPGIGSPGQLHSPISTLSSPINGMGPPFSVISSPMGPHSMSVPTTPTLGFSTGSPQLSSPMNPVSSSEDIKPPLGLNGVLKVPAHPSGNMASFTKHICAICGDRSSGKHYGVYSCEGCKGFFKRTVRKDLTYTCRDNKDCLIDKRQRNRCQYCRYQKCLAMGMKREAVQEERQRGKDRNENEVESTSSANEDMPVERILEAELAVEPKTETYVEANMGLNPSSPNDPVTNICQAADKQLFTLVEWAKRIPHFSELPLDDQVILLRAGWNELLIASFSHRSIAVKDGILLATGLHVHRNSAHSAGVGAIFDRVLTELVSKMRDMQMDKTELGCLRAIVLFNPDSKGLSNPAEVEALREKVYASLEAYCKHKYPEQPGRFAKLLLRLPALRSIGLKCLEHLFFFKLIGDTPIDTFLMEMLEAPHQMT
How it was run: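 COS-1 cells transiently co-transfected per well with 100 ng RXRE-firefly luciferase reporter, 50 ng human RXRα expression vector and 3 ng Renilla luciferase vector using Lipofectamine 2000 for 24 h, then exposed to compound for a further 12 h. Dual-luciferase read-out. Induction ratio taken at 50 µM test concentration.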

[2] = Cytotoxicity against African green monkey COS1 cells assessed as cell survival; format: cell-based; set-up: concentration or dose not given beside the values; conditions: chlorocebus aethiops, COS-1 cells; read-out: Activity

Structure (SMILES) | Ratio [1] | viability [2] [%]
Cn1c2c(c3ccccc3c1=O)C(=O)c1ccccc1-2 | < 1 | 
Cn1c2c(c3ccc(NC(=O)CC(=O)O)cc3c1=O)C(=O)c1ccccc1-2 | < 1 | 
CNc1ccc2c3c(n(CCCN)c(=O)c2c1)-c1ccccc1C3=O |  | 45.9
CNc1ccc2c3c(n(CCCN)c(=O)c2c1)-c1ccccc1C3O (stereo not given) | < 1 | 
Cn1c2c(c3ccc(/C=C/C(=O)O)cc3c1=O)C(=O)c1ccccc1-2 | < 1 | 
COC(=O)c1ccc2c3c(n(CCCn4ccnc4)c(=O)c2c1)-c1ccccc1C3=O | < 1 | 
Cc1cc2c(cc1C1(c3ccc(C(=O)O)cn3)CC1)C(C)(C)CCC2(C)C |  | 84.3
CCOC(CCn1c2c(c3ccc([N+](=O)[O-])cc3c1=O)C(=O)c1ccccc1-2)OCC | < 1 | 
COc1ccc2c(c1)C(=O)c1c-2n(CCCN)c(=O)c2cc(OC)c(OC)cc12 | < 1 | 
COC(=O)CCCC(=O)Nc1ccc2c3c(n(CCCN)c(=O)c2c1)-c1ccccc1C3=O | < 1 | 
COc1cc2c3c(n(CCCN)c(=O)c2cc1OC)-c1ccc(F)cc1C3=O | < 1 | 23.8
COC(=O)CCCCC(=O)Nc1ccc2c3c(n(CCCN)c(=O)c2c1)-c1ccccc1C3=O | < 1 | 
CCOC(=O)CNc1ccc2c3c(n(C)c(=O)c2c1)-c1ccccc1C3=O | < 1 | 
COC(CCn1c2c(c3ccc([N+](=O)[O-])cc3c1=O)C(=O)c1ccccc1-2)OC | < 1 | 
COC(=O)c1ccc2c3c(n(CCCN4CCOCC4)c(=O)c2c1)-c1ccccc1C3=O | < 1 | 
O=C1c2ccccc2-c2c1c1ccccc1c(=O)n2CCCn1ccnc1 | < 1 | 100
COC(=O)CC(=O)Nc1ccc2c3c(n(C)c(=O)c2c1)-c1ccccc1C3=O | < 1 | 
COC(=O)CCCC(=O)Nc1ccc2c3c(n(C)c(=O)c2c1)-c1ccccc1C3=O | < 1 | 
Cn1c2c(c3ccc(NC(=O)C(=O)O)cc3c1=O)C(=O)c1ccccc1-2 | < 1 | 
COC(=O)CCCCC(=O)Nc1ccc2c3c(n(C)c(=O)c2c1)-c1ccccc1C3=O | < 1 | 
COC(=O)CCC(=O)Nc1ccc2c3c(n(C)c(=O)c2c1)-c1ccccc1C3=O | < 1 | 
CN(C)c1ccc2c3c(n(CCCNC(=O)OC(C)(C)C)c(=O)c2c1)-c1ccccc1C3=O | < 1 | 

Structure (SMILES) | Ratio [1] | viability [2] [%]
Cn1c2c(c3ccc(NCC(=O)O)cc3c1=O)C(=O)c1ccccc1-2 | < 1 | 
Cn1c2c(c3ccc(CC(=O)O)cc3c1=O)C(=O)c1ccccc1-2 | < 1 | 
Cn1c2c(c3ccc(/C=C/C#N)cc3c1=O)C(=O)c1ccccc1-2 | < 1 | 
COC(=O)C#Cc1ccc2c3c(n(C)c(=O)c2c1)-c1ccccc1C3=O | < 1 | 
NCCCn1c2c(c3ccc(NC(=O)CCCC(=O)O)cc3c1=O)C(=O)c1ccccc1-2 | < 1 | 
CN(C)CCCn1c2c(c3ccc(C#N)cc3c1=O)C(=O)c1cc3c(cc1-2)OCO3 | < 1 | 
COC(=O)CCC(=O)Nc1ccc2c3c(n(CCCN)c(=O)c2c1)-c1ccccc1C3=O | < 1 | 
CNc1ccc2c3c(n(CCCNC(=O)OC(C)(C)C)c(=O)c2c1)-c1ccccc1C3=O | < 1 | 
COC(=O)Cc1ccc2c3c(n(C)c(=O)c2c1)-c1ccccc1C3=O | < 1 | 
Cn1c2c(c3ccc([N+](=O)[O-])cc3c1=O)C(=O)c1ccccc1-2 | < 1 | 
CNc1ccc2c3c(n(CCCNC(=O)OC(C)(C)C)c(=O)c2c1)-c1ccccc1C3O (stereo not given) | < 1 | 
CNCCCn1c2c(c3ccc(N)cc3c1=O)C(O)c1ccccc1-2 (stereo not given) | < 1 | 
NCCCn1c2c(c3ccc(NC(=O)CCCCC(=O)O)cc3c1=O)C(=O)c1ccccc1-2 | < 1 | 
COc1ccc2c(c1)C(=O)c1c-2n(CCCN)c(=O)c2cc(N(C)C)ccc12 | < 1 | 
CC(C)(C)OC(=O)NCCCn1c2c(c3ccc([N+](=O)[O-])cc3c1=O)C(=O)c1ccccc1-2 | < 1 | 
Cn1c2c(c3ccc(C(=O)O)cc3c1=O)C(=O)c1ccccc1-2 | < 1 | 
CNCCCn1c2c(c3ccc(N)cc3c1=O)C(=O)c1ccccc1-2 |  | 53
COC(=O)c1ccc2c3c(n(C)c(=O)c2c1)-c1ccccc1C3=O | < 1 | 
COC(=O)/C=C/c1ccc2c3c(n(C)c(=O)c2c1)-c1ccccc1C3=O | < 1 | 
COC(=O)C(=O)Nc1ccc2c3c(n(C)c(=O)c2c1)-c1ccccc1C3=O | < 1 | 
COC(=O)CCCc1ccc2c3c(n(C)c(=O)c2c1)-c1ccccc1C3=O | < 1 | 

Continued, in another order:

Ratio [1] | Structure (SMILES) | viability [2] [%]
< 1 | O=C(O)CCn1c2c(c3ccccc3c1=O)C(=O)c1ccccc1-2 | 
< 1 | COC(=O)C(=O)Nc1ccc2c3c(n(CCCN)c(=O)c2c1)-c1ccccc1C3=O | 
< 1 | CNCCCn1c2c(c3ccc([N+](=O)[O-])cc3c1=O)C(=O)c1ccccc1-2 | 33.1
< 1 | CC(=O)Nc1ccc2c3c(n(CCCCl)c(=O)c2c1)-c1ccccc1C3=O | 
< 1 | C[N+](C)(C)CCCn1c2c(c3ccccc3c1=O)C(=O)c1ccccc1-2 | 99.4
< 1 | CN(C)CCCn1c2c(c3ccc([N+](=O)[O-])cc3c1=O)C(=O)c1ccccc1-2 | 83.7
< 1 | O=C1c2ccccc2-c2c1c1ccc([N+](=O)[O-])cc1c(=O)n2CCCBr | 
< 1 | NC(=O)CCn1c2c(c3ccc([N+](=O)[O-])cc3c1=O)C(=O)c1ccccc1-2 | 
< 1 | O=C1c2ccccc2-c2c1c1ccc([N+](=O)[O-])cc1c(=O)n2CCCCl | 
< 1 | NCCCn1c2c(c3ccc(C(=O)O)cc3c1=O)C(=O)c1ccccc1-2 | 83.7
< 1 | Nc1ccc2c3c(n(CCCO)c(=O)c2c1)-c1ccccc1C3O (stereo not given) | 
< 1 | NCCCn1c2c(c3ccc(NC(=O)CCC(=O)O)cc3c1=O)C(=O)c1ccccc1-2 | 
< 1 | Nc1ccc2c3c(n(CCCO)c(=O)c2c1)-c1ccccc1C3=O | 
< 1 | NCCCn1c2c(c3ccc([N+](=O)[O-])cc3c1=O)C(=O)c1ccccc1-2 | 32.1
< 1 | O=C1c2ccccc2-c2c1c1ccc(Br)cc1c(=O)n2CCCN1CCOCC1 | 100
< 1 | Cn1c2c(c3ccc(Br)cc3c1=O)C(=O)c1ccccc1-2 | 
< 1 | COC(=O)CCn1c2c(c3ccc(Br)cc3c1=O)C(=O)c1ccccc1-2 | 
< 1 | Cc1ccc2c3c(n(C)c(=O)c2c1)-c1ccccc1C3=O | 
< 1 | CN(C)c1ccc2c3c(n(CCCN)c(=O)c2c1)-c1ccccc1C3=O | 30.6
< 1 | N#Cc1ccc2c3c(n(CCCn4ccnc4)c(=O)c2c1)-c1ccccc1C3=O | 
< 1 | CC(=O)NCCCn1c2c(c3ccc([N+](=O)[O-])cc3c1=O)C(=O)c1ccccc1-2 | 
< 1 | COCCCn1c2c(c3ccccc3c1=O)C(=O)c1ccccc1-2 | 
< 1 | O=C1c2ccccc2-c2c1c1ccccc1c(=O)n2CCCO | 
< 1 | Cn1c2c(c3ccc(C(N)=O)cc3c1=O)C(=O)c1ccccc1-2 | 

Ratio [1] | Structure (SMILES) | viability [2] [%]
< 1 | [N-]=[N+]=NCCCn1c2c(c3ccc([N+](=O)[O-])cc3c1=O)C(=O)c1ccccc1-2 | 
< 1 | Cn1c2c(c3ccc(Cl)cc3c1=O)C(=O)c1ccccc1-2 | 
< 1 | N#Cc1ccc2c3c(n(CCCN4CCOCC4)c(=O)c2c1)-c1ccccc1C3=O | 
< 1 | CC(=O)Nc1ccc2c3c(n(CCCN=[N+]=[N-])c(=O)c2c1)-c1ccccc1C3=O | 
< 1 | NC(=O)CCn1c2c(c3ccccc3c1=O)C(=O)c1ccccc1-2 | 
< 1 | CCCCn1c2c(c3ccccc3c1=O)C(=O)c1ccccc1-2 | 
< 1 | O=CCCn1c2c(c3ccc([N+](=O)[O-])cc3c1=O)C(=O)c1ccccc1-2 | 
< 1 | CC(C)(C)OC(=O)NCCCn1c2c(c3ccc(N)cc3c1=O)C(=O)c1ccccc1-2 | 
< 1 | Cn1c2c(c3ccc(CCCC(=O)O)cc3c1=O)C(=O)c1ccccc1-2 | 
< 1 | O=C1c2ccccc2-c2c1c1ccc(Br)cc1c(=O)n2CCCO | 
< 1 | CC(=O)Nc1ccc2c3c(n(CCCO)c(=O)c2c1)-c1ccccc1C3=O | 
< 1 | NCCCn1c2c(c3ccc(NC(=O)C(=O)O)cc3c1=O)C(=O)c1ccccc1-2 | 
< 1 | [N-]=[N+]=NCCn1c2c(c3ccc([N+](=O)[O-])cc3c1=O)C(=O)c1ccccc1-2 | 
< 1 | NCCCn1c2c(c3ccc(N)cc3c1=O)C(O)c1ccccc1-2 (stereo not given) | 
< 1 | O=C1c2ccccc2-c2c1c1ccc(Br)cc1c(=O)n2CCCn1ccnc1 | 
< 1 | NCCCn1c2c(c3ccc(NC(=O)CC(=O)O)cc3c1=O)C(=O)c1ccccc1-2 | 
< 1 | O=C1c2ccccc2-c2c1c1ccc([N+](=O)[O-])cc1c(=O)n2CCCO | 
< 1 | O=C1c2ccccc2-c2c1c1ccc([N+](=O)[O-])cc1c(=O)n2CCCCO | 
< 1 | Cn1c2c(c3ccc(C=O)cc3c1=O)C(=O)c1ccccc1-2 | 
< 1 | O=C(O)CCn1c2c(c3ccc([N+](=O)[O-])cc3c1=O)C(=O)c1ccccc1-2 | 
< 1 | Cn1c2c(c3ccc(C#N)cc3c1=O)C(=O)c1ccccc1-2 | 
< 1 | Cn1c2c(c3ccc(I)cc3c1=O)C(=O)c1ccccc1-2 | 
< 1 | COCCCn1c2c(c3ccc([N+](=O)[O-])cc3c1=O)C(=O)c1ccccc1-2 | 
< 1 | Nc1ccc2c3c(n(CCCCl)c(=O)c2c1)-c1ccccc1C3=O | 
